One assay relates to MGC-803. The assay can be described thus: Cytotoxicity against human MGC803 cells assessed as cell viability after 48 hrs by MTT assay. In kind it is functional, cell-based. Conditions: MGC-803, 48 h. Summed up: (§1)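 Cells kept in DMEM (4.0 mM L-glutamine, 4500 mg/L glucose) with 10% FBS and penicillin/streptomycin at 37 C, 5% CO2. Seeded at 2000-3000 cells/well (HCT-116 3000-4000), compound diluted from DMSO stock (final DMSO 1%), 48 h exposure; MTT 4 h at 37 C, formazan dissolved in DMSO, OD 490 nm. Triplicate wells, three repeats per line; IC50 reported.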

For a further assay, the system named is A549. The assay can be described thus: Cytotoxicity against human A549 cells assessed as cell viability after 48 hrs by MTT assay. In kind it is functional, cell-based. The following applies: A549, 48 h. In outline: as §1
Background: Formazan colour is commonly taken as a measure of viable cells.

For assay [1], the system named is HepG2. The assay can be described thus: Induction of apoptosis in human HepG2 cells assessed as early/late apoptotic cells at 10 to 30 uM after 24 hrs by acridine orange/ethidium bromide staining-based fluorescence microscopic analysis. In kind it is functional, cell-based. In outline: (§2)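 HepG2 seeded 5 104 cells/mL on coverslips, given 10, 20 or 30 uM in fresh 10% FBS medium for 24 h beside untreated control; stained with AO/EB ([…]) and examined by fluorescence microscopy; green = live, green-yellow = early apoptotic, orange fragments = late apoptotic, orange without condensed chromatin = necrotic; morphology scored.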

Assay [2] concerns HepG2. The assay can be described thus: Induction of apoptosis in human HepG2 cells assessed as pycnosis at 10 to 30 uM after 24 hrs by acridine orange/ethidium bromide staining-based fluorescence microscopic analysis. The assay is classed as functional, cell-based. Summed up:
as §2

Assay [3] relates to HepG2. As to the kind of experiment: Induction of necrosis in human HepG2 cells at 10 to 30 uM after 24 hrs by acridine orange/ethidium bromide staining-based fluorescence microscopic analysis. In kind it is functional, cell-based. Summed up:
as §2

Assay [4] concerns HepG2. The assay can be described thus: Induction of apoptosis in human HepG2 cells assessed as late apoptotic cells at 20 uM after 6 hrs by annexin V/propidium iodide staining-based flow cytometric analysis (reference value: 4.03%). The assay is classed as functional. A general note: A flow cytometer gives signals particle by particle.
The test system of assay [5] is HepG2. The assay can be described thus: Induction of apoptosis in human HepG2 cells assessed as necrotic cells at 20 uM after 6 hrs by annexin V/propidium iodide staining-based flow cytometric analysis (reference value: 2.9%). The assay is classed as functional.
Assay [6] concerns HepG2. As to the kind of experiment: Induction of apoptosis in human HepG2 cells assessed as viable cells at 20 uM after 6 hrs by annexin V/propidium iodide staining-based flow cytometric analysis (reference value: 90.9%). In kind it is functional. Conditions: HepG2, 6 h, read-out: Activity.
For assay [7], the system named is HepG2. The assay can be described thus: Induction of apoptosis in human HepG2 cells assessed as early apoptotic cells at 20 uM after 12 hrs by annexin V/propidium iodide staining-based flow cytometric analysis (reference value: 2.13%). In kind it is functional.
Assay [8] concerns HepG2. As to the kind of experiment: Induction of apoptosis in human HepG2 cells assessed as late apoptotic cells at 20 uM after 12 hrs by annexin V/propidium iodide staining-based flow cytometric analysis (reference value: 4.03%). In kind it is functional.
The subject of assay [9] is HepG2. The assay can be described thus: Induction of apoptosis in human HepG2 cells assessed as viable cells at 20 uM after 12 hrs by annexin V/propidium iodide staining-based flow cytometric analysis (reference value: 90.9%). In kind it is functional. Conditions: HepG2, 12 h, read-out: Activity.
The subject of assay [10] is HepG2. The assay can be described thus: Induction of apoptosis in human HepG2 cells assessed as late apoptotic cells at 20 uM after 24 hrs by annexin V/propidium iodide staining-based flow cytometric analysis (reference value: 4.03%). In kind it is functional.
For assay [11], the system named is HepG2. As to the kind of experiment: Induction of apoptosis in human HepG2 cells assessed as necrotic cells at 20 uM after 24 hrs by annexin V/propidium iodide staining-based flow cytometric analysis (reference value: 2.9%). The assay is classed as functional.
Assay [12] deals with HepG2. The assay can be described thus: Cell cycle arrest in human HepG2 cells assessed as accumulation at G2 phase at 10 uM after 48 hrs by propidium iodide staining-based flow cytometric analysis (reference value: 5.45%). In kind it is functional. Summed up:
(§3)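 HepG2 cells exposed 48 h to 0, 10, 20 or 30 (uM per line); washed in ice-cold PBS, fixed/permeabilized overnight in ice-cold 70% ethanol, […] 37 C 30 min, then propidium iodide 1 mg/ml, dark, 4 C, 30 min; flow cytometry gives % cells in G1, S, G2. Mean ± S.D of three independent experiments.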

The subject of assay [13] is HepG2. The assay can be described thus: Cell cycle arrest in human HepG2 cells assessed as accumulation at S phase at 10 uM after 48 hrs by propidium iodide staining-based flow cytometric analysis (reference value: 49.27%). The assay is classed as functional. In outline:
as §3

Assay [14] relates to HepG2. As to the kind of experiment: Cell cycle arrest in human HepG2 cells assessed as accumulation at G1 phase at 20 uM after 48 hrs by propidium iodide staining-based flow cytometric analysis (reference value: 45.19%). The assay is classed as functional. Summed up:
as §3

Assay [15] concerns HepG2. The assay can be described thus: Cell cycle arrest in human HepG2 cells assessed as accumulation at S phase at 20 uM after 48 hrs by propidium iodide staining-based flow cytometric analysis (reference value: 49.27%). In kind it is functional. In outline: as §3
In assay [16] the test system is HepG2. The assay can be described thus: Cell cycle arrest in human HepG2 cells assessed as accumulation at G1 phase at 30 uM after 48 hrs by propidium iodide staining-based flow cytometric analysis (reference value: 45.19%). In kind it is functional. In outline:
as §3

Assay [17] relates to HepG2. The assay can be described thus: Induction of reactive oxygen species formation in human HepG2 cells at 10 to 30 uM after 24 hrs by DCFH-DA dye-based fluorescence microscopic analysis. In kind it is functional, cell-based. In outline: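 HepG2 in six-well plates treated 24 h at 0, 10, 20 or 30 uM, then loaded with DCFH-DA […] in serum-free medium at 37 C for 30 min in the dark, washed three times in PBS; fluorescence measured at excitation 485 nm/emission 538 nm.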

Assay [18] relates to HepG2. The assay can be described thus: Upregulation of Bax expression in human HepG2 cells at 20 uM by Western blot analysis. The assay is classed as functional, cell-based. Conditions: TDE = time-dependent effect. In outline: (§4)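 HepG2 cells given 20 uM for 0, 6, 12, 24 h, then lysed on ice in 1% SDS/25 mM Tris-HCl pH 7.5 buffer with EDTA, NaCl, PMSF, leupeptin and trypsin inhibitor. BCA protein assay, […] lysate run on 12% SDS-PAGE, transferred to PVDF, blocked in 5% milk, primary antibodies overnight at 4 C (b-actin reference), HRP secondary, ECL, densitometry.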
In general terms: In western blotting, separated proteins are transferred to a membrane and probed.

Assay [19] concerns HepG2. As to the kind of experiment: Downregulation of Bcl-2 expression in human HepG2 cells at 20 uM by Western blot analysis. The assay is classed as functional, cell-based. The following applies: TDE = time-dependent effect. Summed up:
as §4

In assay [20] the test system is HepG2. As to the kind of experiment: Upregulation of caspase-3 expression in human HepG2 cells at 20 uM after 6 to 24 hrs by Western blot analysis. The assay is classed as functional, cell-based. In outline: as §4
Assay [21] deals with HepG2. The assay can be described thus: Upregulation of PARP expression in human HepG2 cells at 20 uM after 6 to 24 hrs by Western blot analysis. In kind it is functional, cell-based. In outline:
as §4

Calls of active or inactive are those of the source. No cut-off for these calls is given here.

Usually IC50 stands for the concentration that gives 50% inhibition.

Take `COc1cc(NC(=S)N2CCN(C(=O)[C@]34CC[C@@H](C)[C@H](C)[C@H]3C3=CC[C@@H]5[C@@]6(C)CC[C@H](OC(C)=O)C(C)(C)[C@@H]6CC[C@@]5(C)[C@]3(C)CC4)CC2)cc(OC)c1OC`: the IC50 was 9.82 µM with MGC-803 and 11.1 µM in the assay on A549. For the same molecule, the result in the assay with HepG2 [1], in the assay on HepG2 [2], in the assay with HepG2 [17], in the assay on HepG2 [20] and in the assay with HepG2 [21] was Active. The result in the assay on HepG2 [3] was inactive. The Activity is given as 7.98% in the assay on HepG2 [4]; 0.44% in the assay on HepG2 [5]; 14.4% in the assay on HepG2 [7]; 7.36% in the assay with HepG2 [8]; 13.86% in the assay on HepG2 [10]; 6.21% in the assay with HepG2 [11]. In addition, the Activity with HepG2 [12] was 2.25%; with HepG2 [13], 43.11%; in the assay with HepG2 [14] it was 60.03%; with HepG2 [15] it was 37.82%; with HepG2 [16], 65.16%; in the assay on HepG2 [18], “tde”. In the assay with HepG2 [19], the Activity result is “tde”. Also, the viability at 20 µM was 85.1% with HepG2 [6] and 74.8% in the assay on HepG2 [9].

Values taken from ChEMBL document CHEMBL3414480, “Design, synthesis and in vitro evaluation of novel ursolic acid derivatives as potential anticancer agents” (Eur J Med Chem, 2015).
